Holding throughout (format): ADME
Conditions in all cases: recombinant enzyme

Series [1] addresses T1, Cytochrome P450 3A5 (Homo sapiens, UniProt P20815). As to the kind of experiment: Drug level assessed as human recombinant CYP3A5 in presence of human P450 oxidoreductase and b5-mediated drug metabolism treated with 10 uM of PF-04981517 by HPLC-MS analysis in presence of NADPH. The procedure, abridged:
(§1)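 Recombinant CYP3A4 or CYP3A5 (50 pmol/ml final) added, without preincubation, to 10 µM CYP3cide with NADPH (final 1 mM) in 100 mM phosphate pH 7.4. Trapping incubations also held 200 µM KCN or 5 mM GSH (final). Incubated 1 h at 37°C, quenched with acetonitrile, dried, reconstituted. Metabolites analysed by LC/Orbitrap ESI-MS.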

In series [2] the target is T2, Cytochrome P450 3A4 (Homo sapiens, UniProt P08684). As to the kind of experiment: Drug level assessed as human recombinant CYP3A4 in presence of human P450 oxidoreductase and b5-mediated drug metabolism treated with 10 uM of PF-04981517 by HPLC-MS analysis in presence of NADPH. The procedure, abridged:
as §1

The target of series [3] is T2, Cytochrome P450 3A4. As to the kind of experiment: Drug level assessed as human recombinant CYP3A4 in presence of human P450 oxidoreductase and b5-mediated drug metabolism treated with 10 uM of PF-04981517 by HPLC-MS analysis in presence of KCN and NADPH. Summed up: as §1
For series [4], the target named is T1, Cytochrome P450 3A5. As to the kind of experiment: Drug level assessed as human recombinant CYP3A5 in presence of human P450 oxidoreductase and b5-mediated drug metabolism treated with 10 uM of PF-04981517 by HPLC-MS analysis in presence of KCN and NADPH. Summed up:
as §1

Series [5] concerns the target T1, Cytochrome P450 3A5. As to the kind of experiment: Drug metabolism assessed as human recombinant CYP3A5 in presence of human P450 oxidoreductase and b5-mediated compound formation at 10 uM by HPLC-MS analysis in presence of KCN. Summed up: as §1

T2 sequence (P08684 whole entry): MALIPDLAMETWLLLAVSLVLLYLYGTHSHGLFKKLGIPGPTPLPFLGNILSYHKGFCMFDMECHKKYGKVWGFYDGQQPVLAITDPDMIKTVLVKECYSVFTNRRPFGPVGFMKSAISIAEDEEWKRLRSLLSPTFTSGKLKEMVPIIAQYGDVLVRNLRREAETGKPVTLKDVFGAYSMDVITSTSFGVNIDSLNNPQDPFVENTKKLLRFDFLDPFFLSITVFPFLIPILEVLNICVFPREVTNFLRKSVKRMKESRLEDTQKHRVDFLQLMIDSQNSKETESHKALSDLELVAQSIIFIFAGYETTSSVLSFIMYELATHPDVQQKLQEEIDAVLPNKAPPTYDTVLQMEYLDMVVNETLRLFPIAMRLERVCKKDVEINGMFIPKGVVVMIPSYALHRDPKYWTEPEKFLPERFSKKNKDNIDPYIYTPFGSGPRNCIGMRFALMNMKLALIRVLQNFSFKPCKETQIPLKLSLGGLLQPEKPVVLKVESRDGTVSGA
T1 sequence (P20815 whole entry): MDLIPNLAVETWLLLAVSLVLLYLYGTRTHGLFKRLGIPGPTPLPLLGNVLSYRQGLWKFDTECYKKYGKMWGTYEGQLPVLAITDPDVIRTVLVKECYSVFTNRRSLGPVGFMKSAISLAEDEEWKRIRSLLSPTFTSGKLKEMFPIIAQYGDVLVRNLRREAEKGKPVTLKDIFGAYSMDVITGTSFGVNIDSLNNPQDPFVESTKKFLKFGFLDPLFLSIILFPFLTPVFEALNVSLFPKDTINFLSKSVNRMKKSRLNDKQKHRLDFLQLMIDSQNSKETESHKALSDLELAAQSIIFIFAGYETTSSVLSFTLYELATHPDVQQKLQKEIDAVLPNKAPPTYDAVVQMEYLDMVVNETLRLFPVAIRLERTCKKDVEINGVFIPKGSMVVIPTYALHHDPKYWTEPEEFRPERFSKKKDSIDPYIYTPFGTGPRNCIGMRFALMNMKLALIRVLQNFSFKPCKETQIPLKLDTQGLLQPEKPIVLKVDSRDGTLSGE

With `Cc1ccc(-c2c(-c3nn(C)c4ncnc(N5CC[C@H](N6CCCCC6)C5)c34)cnn2CO)cc1`, the Drug metabolism result at Cytochrome P450 3A5 [1], at Cytochrome P450 3A4 [2], on Cytochrome P450 3A4 [3] and at Cytochrome P450 3A5 [4] was “metabolite_detected” in each case.
Take `Cc1ccc(-c2c(-c3nn(C)c4ncnc(N5CC[C@H](N)C5)c34)cnn2C)cc1`: the Drug metabolism entry on Cytochrome P450 3A5 [5] is listed as “metabolite_detected”.
On to `Cc1ccc(-c2c(-c3nn(C)c4ncnc(N5CC[C@H]([N+]6=CCCCC6)C5)c34)cnn2C)cc1`, for which the Drug metabolism result on Cytochrome P450 3A5 [1], on Cytochrome P450 3A4 [2], on Cytochrome P450 3A4 [3] and on Cytochrome P450 3A5 [4] was “metabolite_detected” throughout.
Consider `Cc1ccc(-c2c(-c3nn(C)c4ncnc(N5CC[C@H](N6CCCCC6=O)C5)c34)cnn2C)cc1`, for which the Drug metabolism result at Cytochrome P450 3A5 [5] is reported as “metabolite_detected”.

The values above are taken from ChEMBL document CHEMBL3526089, “Selective mechanism-based inactivation of CYP3A4 by CYP3cide (PF-04981517) and its utility as an in vitro tool for delineating the relative roles of CYP3A4 versus CYP3A5 in the metabolism of drugs” (Drug Metab Dispos, 2012).
